According to ChEMBL document CHEMBL1154958, “Novel molecular hybrids of cinnamic acids and guanylhydrazones as potential antitubercular agents” (Bioorg Med Chem Lett, 2010):
≈ marks a conversion by molar mass, not a printed value.

Key:
[1] = test system: Mycobacterium tuberculosis; experiment: Antituberculosis activity against Mycobacterium tuberculosis H37Rv after 7 days by resazurin microtiter assay; format: functional; conditions: 168 h
Outline: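 H37Rv suspension seeded at 10⁵ cells/well in Middlebrook 7H9 broth. Compounds were serially diluted on the plate, and controls got matching DMSO. Plates were incubated at 37 °C for 7 days, then fresh 0.02% resazurin was added and plates incubated a further 48 h. MIC was the lowest concentration giving complete inhibition, read visually by colour.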

[2] = Cytotoxicity against african green monkey Vero C1008 cells after 72 hrs by MTT assay; format: cell-based; conditions: chlorocebus sabaeus
[3] = Cytotoxicity against african green monkey Vero C1008 cells assessed as cell viability at 125 ug/ml after 72 hrs by MTT assay; format: cell-based; conditions: chlorocebus sabaeus, read-out: Activity
[4] = Cytotoxicity against african green monkey Vero C1008 cells assessed as cell viability at 62.5 ug/ml after 72 hrs by MTT assay; format: cell-based; conditions: chlorocebus sabaeus, read-out: Activity
[5] = Cytotoxicity against african green monkey Vero C1008 cells assessed as cell viability at 31.25 ug/ml after 72 hrs by MTT assay; format: cell-based; conditions: chlorocebus sabaeus, read-out: Activity
[6] = Cytotoxicity against african green monkey Vero C1008 cells assessed as cell viability at 2000 ug/ml after 72 hrs by MTT assay; format: cell-based; conditions: chlorocebus sabaeus, read-out: Activity
[7] = Cytotoxicity against african green monkey Vero C1008 cells assessed as cell viability at 1000 ug/ml after 72 hrs by MTT assay; format: cell-based; conditions: chlorocebus sabaeus, read-out: Activity

| Compound | MIC [1] [µM] | CC50 at 72 h [2] [mM] | viability at 72 h, 125 ug/ml [3] [%] | viability at 72 h, 62.5 ug/ml [4] [%] | viability at 72 h, 31.25 ug/ml [5] [%] | viability at 72 h, 2000 ug/ml [6] [%] | viability at 72 h, 1000 ug/ml [7] [%] |
| --- | --- | --- | --- | --- | --- | --- | --- |
| NNC(=O)c1ccncc1 [ISONIAZID] | 1.8 (≈ 0.247 µg/mL) | 5.83 | 95.5 | 98.5 | 99.3 | 23.1 | 31.7 |
| O=C(/C=C/c1ccccc1)Oc1ccccc1 [PHENYL CINNAMATE] | 502 (≈ 113 µg/mL) | – | – | – | – | – | – |
| N=C(N)N/N=C/c1ccc(O)cc1 | 1120 (≈ 200 µg/mL) | – | – | – | – | – | – |
| O=C(O)/C=C/c1ccccc1 [CINNAMIC ACID] | 675 (≈ 100 µg/mL) | – | – | – | – | – | – |
